The source made the active and inactive calls. No cut-off for these calls is given here. Where a SMILES comes first, the peptide text is derived from it.
How the values were obtained:
[1] = Inhibition of chymotrypsin-like activity of 20S proteasome
[2] = Inhibition of caspase-like activity of 20S proteasome
[3] = Inhibition of trypsin-like activity of 20S proteasome
[4] = tested on: HeLa; experiment: Inhibition of proteasome activity in human HeLa cells transfected with UbG76V-GFP assessed as accumulation of ubiquitinG76V-GFP at 7.5 uM after 24 hrs by fluorescence microscopy
How it was run: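 HeLa cells stably expressing Ub^G76V-GFP, grown in DMEM with 10% heat-inactivated FBS at 37 °C, humidified. Cells seeded at 10,000 per well and exposed to compound at 7.5 µM for 24 h. Proteasome block is read as intracellular Ub^G76V-GFP accumulation (green fluorescence), documented by fluorescence microscopy against untreated cells.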

| Compound | IC50 [1] [µM] | inhibition [1] | further results |
| --- | --- | --- | --- |
| C[C@H](CCC(=O)O)[C@H]1CC[C@H]2[C@@H]3CC[C@@H]4C[C@H](OC(=O)Cc5cccc(CC(=O)O)c5)CC[C@]4(C)[C@H]3CC[C@]12C | 1.9 |  | IC50 [2]: 6.5 µM; IC50 [3]: 9.1 µM |
| CCOC(=O)CC[C@@H](C)[C@H]1CC[C@H]2[C@@H]3CC[C@@H]4C[C@H](OC(=O)CCCCCC(=O)O)CC[C@]4(C)[C@H]3CC[C@]12C |  | inactive |  |
| C[C@H](CCC(=O)O)[C@H]1CC[C@H]2[C@@H]3CC[C@@H]4C[C@H](OC(=O)[C@@H]5CCCC[C@H]5C(=O)O)CC[C@]4(C)[C@H]3CC[C@]12C | 8.5 |  |  |
| CC(C(=O)O)C(C)C(=O)O[C@@H]1CC[C@@]2(C)[C@H](CC[C@@H]3[C@@H]2CC[C@]2(C)[C@@H]([C@H](C)CCC(=O)O)CC[C@@H]32)C1 (some centres not stated) | 5.8 |  |  |
| COC(=O)CC[C@@H](C)[C@H]1CC[C@H]2[C@@H]3CC[C@@H]4C[C@H](OC(=O)CCCCCC(=O)O)CC[C@]4(C)[C@H]3CC[C@]12C |  | inactive |  |
| C[C@H](CCC(=O)O)[C@H]1CC[C@H]2[C@@H]3CC[C@@H]4C[C@H](OC(=O)CCCCCC(=O)O)CC[C@]4(C)[C@H]3CC[C@]12C |  | inactive |  |
| C[C@H](CCC(=O)O)[C@H]1CC[C@H]2[C@@H]3CC[C@@H]4C[C@H](OC(=O)CC5(CC(=O)O)CCCC5)CC[C@]4(C)[C@H]3CC[C@]12C | 2.2 |  | inhibition [4]: Active |
| CC(CC(=O)O[C@@H]1CC[C@@]2(C)[C@H](CC[C@@H]3[C@@H]2CC[C@]2(C)[C@@H]([C@H](C)CCC(=O)O)CC[C@@H]32)C1)C(=O)O (some centres not stated) | 11.5 |  |  |
| CSCC[C@@H](C=O)NC(=O)[C@H](CC(C)C)NC(=O)[C@H](CC(C)C)NC(C)=O (Ac-Leu-Leu-Met-aldehyde) | 5.2 |  |  |
| COC(=O)CC[C@@H](C)[C@H]1CC[C@H]2[C@@H]3CC[C@@H]4C[C@H](OC(=O)Cc5cccc(CC(=O)O)c5)CC[C@]4(C)[C@H]3CC[C@]12C |  | inactive |  |
| C[C@H](CCC(=O)O)[C@H]1CC[C@H]2[C@@H]3CC[C@@H]4C[C@H](OC(=O)COCC(=O)O)CC[C@]4(C)[C@H]3CC[C@]12C | 6.9 |  |  |
| C[C@H](CCC(=O)O)[C@H]1CC[C@H]2[C@@H]3CC[C@@H]4C[C@H](O)CC[C@]4(C)[C@H]3CC[C@]12C [LITHOCHOLIC ACID] | 18.1 |  |  |
| C[C@H](CCC(=O)O)[C@H]1CC[C@H]2[C@@H]3CC[C@@H]4C[C@H](OC(=O)c5ccccc5C(=O)O)CC[C@]4(C)[C@H]3CC[C@]12C | 8.6 |  |  |
| C[C@H](CCC(=O)O)[C@H]1CC[C@H]2[C@@H]3CC[C@@H]4C[C@H](OC(=O)CCCCC(=O)O)CC[C@]4(C)[C@H]3CC[C@]12C | 3.5 |  |  |
| C[C@H](CCC(=O)O)[C@H]1CC[C@H]2[C@@H]3CC[C@@H]4C[C@H](OC(=O)CCCC(=O)O)CC[C@]4(C)[C@H]3CC[C@]12C | 10.8 |  |  |
| COC(=O)CC[C@@H](C)[C@H]1CC[C@H]2[C@@H]3CC[C@@H]4C[C@H](O)CC[C@]4(C)[C@H]3CC[C@]12C |  | inactive |  |
| C[C@H](CCC(=O)O)[C@H]1CC[C@H]2[C@@H]3CC[C@@H]4C[C@H](OC(=O)CCC(=O)O)CC[C@]4(C)[C@H]3CC[C@]12C | 10.3 |  |  |
| CCOC(=O)CC[C@@H](C)[C@H]1CC[C@H]2[C@@H]3CC[C@@H]4C[C@H](O)CC[C@]4(C)[C@H]3CC[C@]12C |  | inactive |  |
| C[C@H](CCC(=O)O)[C@H]1CC[C@H]2[C@@H]3CC[C@@H]4C[C@H](OC(=O)Cc5ccc(CC(=O)O)cc5)CC[C@]4(C)[C@H]3CC[C@]12C | 3.8 |  |  |
